We go through four substances from paper PMC3086613 (Theranostics, 2011).

Series [1] deals with PC-3 cells. In words: Cell uptake of 18F-labeled BBN peptides. Format: cell-based, human. As to conditions: for PC-3 cell uptake peak value (percent added radioactivity): 37 °C, 15 min, n = 3, mean ± SD; for Cell uptake at 37 °C versus 4 °C: PC-3 cells. The essentials:
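PC-3 cells (F-12K, 10% FBS, 37 °C, 5% CO2) were seeded at 1 × 10^5 per well overnight, washed three times with PBS, and given ~0.5 μCi/well radiotracer in triplicate at 37 °C. At 15, 30, 60 and 120 min, cells were rinsed with PBS and lysed with 0.1 M NaOH. Lysate activity was gamma-counted and expressed as percent added radioactivity.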

Series [2] relates to PC-3 cells. In words: Cell washout. The format is cell-based, human. As to conditions: 37 °C, serum-free medium devoid of radioactivity. In short, it runs like this: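 PC-3 cells were seeded at 1 × 10^5 per well overnight, PBS-rinsed, then loaded with ~0.5 μCi/well radiotracer in triplicate for 2 h at 37 °C. After a PBS wash they were re-incubated in serum-free medium. At 0, 15, 30, 60 and 120 min, cells were PBS-washed and lysed in 0.1 M NaOH. Retained activity was gamma-counted as percent added radioactivity.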

The test system of series [3] is PC-3 tumor-bearing nude mice. In words: Small animal microPET imaging, ROI-derived radioactivity accumulation. Format: in vivo. Conditions: 3.7 MBq i.v.; PC-3 tumor-bearing mice; n = 3/group. The essentials:
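Male athymic nude mice carried PC-3 xenografts (5 × 10^6 cells s.c., front flank; 100–300 mm3 after 3–4 weeks). Under isoflurane, ~3.7 MBq (100 μCi) radiotracer was given via tail vein. Five-minute static scans were taken at 30 min, 1 h and 2 h (2D OSEM, no attenuation or scatter correction). ROIs on decay-corrected coronal images gave %ID/g, assuming 1 g/mL; n = 3/group.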

“18F-FP- GGGRDN-FQWAVGHLM-NHEt [^18F-FP-MATBBN]”: in the series on PC-3 cells [1], the “PC-3 cell uptake peak value (percent added radioactivity)” value worked out at 0.3 ± 0.07% and the “Cell uptake at 37 °C versus 4 °C” value is reported as “no significant difference”. Further, the “Washout rate from PC-3 cells” value in the series with PC-3 cells [2] was “Much faster washout rate”.
As to 18F-FP-Aca-QWAVGHLM-NH2 [^18F-FP-AGBBN], in series [3], the “Activity accumulation in non-target organs on PET images (in words)” value is “very high liver, bile and intestinal uptake”; the “Tumor uptake on PET images (in words)” value is “some tumor accumulation”.
In the case of “18F-FP- GGGRDN-QWAVGHLM-NH2 [^18F-FP-MAGBBN]”, in the series on PC-3 cells [1], the “PC-3 cell uptake peak value (percent added radioactivity)” value is on record as 1.2 ± 0.07% and the “Cell uptake at 37 °C versus 4 °C” value is given as 2 fold. In addition, the “Washout rate from PC-3 cells” value in the series on PC-3 cells [2] was “slower washout”.
18F-FP-FQWAVGHL-NHEt [^18F-FP-ATBBN]: in series [3], the “Activity accumulation in non-target organs on PET images (in words)” value is “rapid and prominent activity accumulation in the liver and intestines”; the “Tumor uptake on PET images (in words)” value is “almost no tumor uptake”.
